Read-outs that look alike come from different tables or passages of the source.
Experiments:
[1] = biological target: CYP2C9 (Homo sapiens, UniProt P11712); experiment: In-vitro CYP inhibition in pooled human liver microsomes; type: in vitro ADME
[2] = cited from earlier work
[3] = cited from earlier work; remark: listed apart in the source
[4] = tested on: 5-HT1B receptor; conditions: in vitro; cited from earlier work
[5] = cited from earlier work; remark: listed apart in the source
[6] = tested on: 5-HT7 receptor; conditions: in vitro; cited from earlier work
[7] = Tolerability / adverse events in phase I studies; type: in vivo, human; conditions: phase I data grouped by CYP2D6-predicted phenotypes
[8] = tested on: SERT; conditions: Japanese and white male individuals, cited from earlier work
[9] = cited from earlier work; remark: listed apart in the source
[10] = tested on: 5-HT3 receptor; conditions: in vitro; cited from earlier work
[11] = tested on: CYP3A4/5; experiment: In-vitro CYP inhibition in pooled human liver microsomes; type: in vitro ADME; conditions: data on file
[12] = cited from earlier work; remark: listed apart in the source
[13] = cited from earlier work; remark: listed apart in the source
[14] = cited from earlier work; remark: listed apart in the source
[15] = tested on: P-glycoprotein (Pgp) transporter; conditions: cited from earlier work
[16] = type: in vivo, human; conditions: for AUC(0-inf) / AUC(0-t) / Cmax / Tmax / Vd/F / half-life: both, human, plasma, po; for CL/F: healthy subjects, mean (% CV)
Procedure, shortened: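 Healthy subjects given a single oral dose; plasma parameters derived by non-compartmental analysis of pooled phase I data. Reported as mean and % coefficient of variation, except Tmax as median (minimum–maximum). AUC taken both to infinity and to the last quantifiable concentration. CL/F is total clearance, and Vz/F is the terminal-phase apparent volume after extravascular dosing.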

[17] = biological target: T1, CYP2C8 (Homo sapiens, UniProt P10632); experiment: In-vitro CYP inhibition in pooled human liver microsomes; type: in vitro ADME
T1 sequence (P10632 1-490): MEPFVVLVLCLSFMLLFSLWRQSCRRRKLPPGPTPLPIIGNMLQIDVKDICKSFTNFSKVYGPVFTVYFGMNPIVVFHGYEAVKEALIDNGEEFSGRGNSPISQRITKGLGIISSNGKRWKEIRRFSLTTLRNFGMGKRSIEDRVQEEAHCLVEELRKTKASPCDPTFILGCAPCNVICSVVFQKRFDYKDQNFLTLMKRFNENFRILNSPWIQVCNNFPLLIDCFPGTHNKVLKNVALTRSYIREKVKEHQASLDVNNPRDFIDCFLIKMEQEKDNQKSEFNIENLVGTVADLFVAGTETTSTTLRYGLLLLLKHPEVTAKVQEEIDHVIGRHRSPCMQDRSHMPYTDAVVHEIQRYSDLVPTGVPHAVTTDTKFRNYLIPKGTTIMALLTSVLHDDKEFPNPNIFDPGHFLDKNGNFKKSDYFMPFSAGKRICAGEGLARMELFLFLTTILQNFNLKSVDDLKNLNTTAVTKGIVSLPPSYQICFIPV

[18] = biological target: CYP2C19 (Homo sapiens, UniProt P33261); experiment: as above; type: in vitro ADME
[19] = pooled human liver microsomes, CYP isozyme-specific probe substrates, data on file
[20] = within 360 h, single 50-mg 14C dose
[21] = 10 mg daily for 14 days (Fig. 2)
[22] = single dose 10 mg, 65–85 vs 18–45 years
[23] = single dose, 24 male vs 24 female
[24] = mild-to-moderate hepatic impairment, single dose 10 mg (Fig. 2)
[25] = severe hepatic impairment, single dose 5 mg

Chain of CYP2C19 (P33261 whole entry): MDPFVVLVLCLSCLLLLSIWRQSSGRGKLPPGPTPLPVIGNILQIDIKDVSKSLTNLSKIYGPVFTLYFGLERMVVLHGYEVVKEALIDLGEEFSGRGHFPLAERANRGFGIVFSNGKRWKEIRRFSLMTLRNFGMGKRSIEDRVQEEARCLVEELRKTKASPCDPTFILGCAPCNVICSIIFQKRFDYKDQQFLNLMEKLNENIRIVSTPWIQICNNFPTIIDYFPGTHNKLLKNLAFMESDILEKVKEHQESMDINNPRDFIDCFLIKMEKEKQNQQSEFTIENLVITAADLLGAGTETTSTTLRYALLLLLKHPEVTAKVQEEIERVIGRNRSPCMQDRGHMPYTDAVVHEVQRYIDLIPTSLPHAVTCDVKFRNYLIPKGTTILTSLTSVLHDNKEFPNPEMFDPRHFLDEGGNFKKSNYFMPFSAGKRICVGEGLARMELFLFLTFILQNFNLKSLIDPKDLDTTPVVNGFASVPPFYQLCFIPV
Chain of CYP2C9 (P11712 whole entry): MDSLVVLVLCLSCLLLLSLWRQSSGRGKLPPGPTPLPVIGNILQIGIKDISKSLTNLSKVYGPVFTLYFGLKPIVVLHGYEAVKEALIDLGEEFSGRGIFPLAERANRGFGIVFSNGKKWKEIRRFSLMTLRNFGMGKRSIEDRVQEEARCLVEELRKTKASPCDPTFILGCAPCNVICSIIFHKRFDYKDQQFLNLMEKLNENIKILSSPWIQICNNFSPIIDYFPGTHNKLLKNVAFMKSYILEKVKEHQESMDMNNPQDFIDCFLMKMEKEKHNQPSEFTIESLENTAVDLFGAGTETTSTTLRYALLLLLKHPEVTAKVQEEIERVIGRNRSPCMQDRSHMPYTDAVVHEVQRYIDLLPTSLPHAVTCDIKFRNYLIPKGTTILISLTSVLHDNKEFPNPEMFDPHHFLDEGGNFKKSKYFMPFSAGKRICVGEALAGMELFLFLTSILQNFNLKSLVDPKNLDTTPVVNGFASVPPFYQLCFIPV

Br.Cc1ccc(Sc2ccccc2N2CCNCC2)c(C)c1 [vortioxetine, 1-[2-(2,4-dimethyl-phenylsulfanyl)-phenyl]-piperazine, hydrobromide]
ratio of maximum plasma concentration of inhibitor (I) and Ki ([1]; CYP2C9, much smaller than): smaller than 0.1 | inhibitory effect on CYP2C9 [1, 19]: inhibitory effect | plasma protein binding, renally compromised vs healthy controls [2]: no difference | C max lower than healthy controls ([2]; end-stage renal disease, single dose 10 mg (Fig. 2)): 27% | predicted exposure, difference from healthy control group ([2]; linear regression on creatinine clearance): ≤ 30% | AUC(0–t) higher than healthy controls ([2]; mild renal impairment, single dose 10 mg): 9% | C max difference from healthy controls ([2]; mild, moderate, or severe renal impairment, single dose 10 mg): ≤ 11% | AUC(0–t) higher than healthy controls ([2]; moderate renal impairment, single dose 10 mg): 16% | AUC(0–t) higher than healthy controls ([2]; severe renal impairment, single dose 10 mg): 11% | parent drug detected in the feces ([3]; single 50-mg 14C dose, feces only): 1.5% | drug concentration in plasma relative to whole blood ([3]; single oral dose 50 mg 14C-labeled): double | drug-related material recovered in feces [3, 20]: 26% | drug-related material recovered in urine [3, 20]: 59% | drug-related material recovered in urine and feces [3, 20]: approximately 85% | action at 5-HT1B receptor [4]: partial agonist | AUC(0–24) higher in black than white volunteers [5, 21]: 25% | C max higher in black than white volunteers [5, 21]: 33% | AUC(0–t) higher in elderly than young subjects [5, 22]: 4% | C max lower in elderly than young subjects [5, 22]: 11% | AUC(0–t) higher in female than male subjects [5, 23]: 18% | C max higher in female than male subjects [5, 23]: 16% | action at 5-HT7 receptor [6]: antagonist | overall incidence of adverse events, CYP2D6 PMs vs non-PMs [7]: no clinically relevant differences | SERT occupancy ([8]; 5-mg dose): approximately 50% | SERT occupancy ([8]; 10-mg dose): ~65% | SERT occupancy ([8]; 20-mg dose): above 80% | effect of food (high-fat meal) on PK parameters ([9]; fed vs fasting): No food effect | 90% CIs for AUC(0–t) or AUC(0–inf) and C max ratios (fed to fasting) ([9]; high-fat meal, within bioequivalence range): 80–125% | action at 5-HT3 receptor [10]: antagonist | inhibitory in-vitro effect on CYP3A4/5 [11]: no inhibitory in-vitro effect | fraction of unbound parent drug, hepatically impaired vs healthy [12]: no differences | AUC(0–t) lower than healthy cohorts [12, 24]: up to 9% | C max lower than healthy cohorts [12, 24]: up to 16% | AUC(0–t) higher than healthy controls [12, 25]: 10% | C max lower than healthy controls [12, 25]: 24% | effect on neuropsychologic tests of cognitive domains with diazepam ([13]; co-administration with diazepam): did not have a statistically significant effect | effect on mental and motor impairment effects of alcohol ([13]; computerized neuropsychologic tests): did not increase | tolerability regardless of degree of renal or hepatic impairment [14]: well tolerated | tolerability of combination ([14]; rifampin 600 mg daily with vortioxetine 20 mg): well tolerated | I/half maximal inhibitory concentration (Pgp efflux) [15]: smaller than 0.1 | Pgp substrate in vitro ([15]; in vitro): poor substrate | inhibition of Pgp transport in vitro ([15]; in vitro): weak inhibitor | time to reach maximum observed plasma concentration ([16]; after single or multiple dosing (Tables 1, 2)): 7 to 11 h | AUC(0-inf) ([16]; 5 mg): 188 ng·h/mL | AUC(0-t) ([16]; 5 mg): 157 ng·h/mL | Cmax ([16]; 5 mg): 1.87 ng/mL | Tmax ([16]; 5 mg): 11 h | Vd/F ([16]; 5 mg): 2740 L | half-life ([16]; 5 mg): 69.4 h | AUC(0-inf) ([16]; 10 mg): 273 ng·h/mL | AUC(0-t) ([16]; 10 mg): 255 ng·h/mL | Cmax ([16]; 10 mg): 4.6 ng/mL | Tmax ([16]; 10 mg): 8 h | Vd/F ([16]; 10 mg): 2770 L | half-life ([16]; 10 mg): 60.6 h | AUC(0-inf) ([16]; 20 mg): 646 ng·h/mL | AUC(0-t) ([16]; 20 mg): 561 ng·h/mL | Cmax ([16]; 20 mg): 8.11 ng/mL | Tmax ([16]; 20 mg): 10 h | Vd/F ([16]; 20 mg): 3290 L | half-life ([16]; 20 mg): 64.3 h | estimated total clearance (CL/F) ([16]; oral, single or multiple doses (Tables 1, 2)): 30 to 41 L/h | CL/F ([16]; single oral dose 5 mg): 29.62 (35) L/h | CL/F ([16]; single oral dose 10 mg): 40.52 (40) L/h | CL/F ([16]; single oral dose 20 mg): 41.47 (60) L/h | ratio of maximum plasma concentration of inhibitor (I) and Ki ([17]; CYP2C8, much smaller than): smaller than 0.1 | inhibitory effect on CYP2C8 [17, 19]: inhibitory effect | ratio of maximum plasma concentration of inhibitor (I) and Ki ([18]; CYP2C19, much smaller than): smaller than 0.1 | inhibitory effect on CYP2C19 [18, 19]: inhibitory effect

From paper PMC5973995 (Clinical Pharmacokinetics, 2017)
